Data reported in ChEMBL document CHEMBL1148921, “Steroidal glycosides from the bulbs of Ornithogalum thyrsoides” (J Nat Prod, 2004).
≈ marks a conversion by molar mass, not a printed value.

Experiments:
HL-60 = experiment: Cytotoxicity against human HL60 cells after 72 hrs by MTT assay; format: functional, cell-based; conditions: HL-60, 72 h
In short: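 HL-60 leukemia cells seeded in 96-well plates, held 24 h at 37 °C in 5% CO2/air, then given sample in EtOH-H2O (1:1) to final 0.1-20 µg/mL; solvent alone for controls. Exposure 72 h, then MTT for 4 h at 37 °C; cells and formazan pelleted, formazan dissolved in DMSO, A550 read. Triplicate; IC50 = concentration cutting viable cell number by 50%.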

HSC-2 = experiment: Cytotoxicity against human HSC2 cells after 24 hrs by MTT assay; format: functional, cell-based; conditions: HSC-2, 24 h
In short: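 HSC-2 monolayers kept in DMEM with 10% heat-inactivated FBS at 37 °C, 5% CO2. Trypsinized cells plated, grown 24 h, PBS-washed, exposed 24 h with or without compound. After PBS wash, 0.2 mg/mL MTT in DMEM/10% FBS for 4 h; cells lysed in DMSO and absorbance taken as relative viable cell number. IC50 reported.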

SMILES | IC50 (HL-60) [µg/mL] | IC50 (HSC-2) [µg/mL]
COc1cc(C(=O)OC[C@H]2O[C@@H](O[C@@H]3C[C@H](O)C[C@@H]4CC[C@H]5[C@@H]6C[C@H](O[C@@H]7O[C@H](CO)[C@@H](O)[C@H](O)[C@H]7O)[C@H]([C@H](C)[C@@H](O)CCC(C)C)[C@@]6(C)CC[C@@H]5[C@]43C)[C@H](O)[C@@H](O)[C@@H]2O)cc(OC)c1OC | 5 (≈ 5.23 µM) | > 100
CC(C)=CC[C@H](O)[C@@H](C)[C@H]1[C@@H](O[C@@H]2O[C@@H](C)[C@H](O)[C@@H](O)[C@H]2O)C[C@H]2[C@@H]3CC[C@H]4C[C@@H](O)C[C@@H](O[C@@H]5O[C@@H](C)[C@H](O)[C@@H](O)[C@H]5O)[C@]4(C)[C@H]3CC[C@]12C | > 10 | > 100
CC(C)=CC[C@H](O)[C@@H](C)[C@H]1[C@@H](O[C@@H]2O[C@@H](C)[C@H](O)[C@@H](O)[C@H]2O)C[C@H]2[C@@H]3CC=C4C[C@@H](O)C[C@@H](O[C@@H]5O[C@@H](C)[C@H](O)[C@@H](O)[C@H]5O)[C@]4(C)[C@H]3CC[C@]12C | 5.1 (≈ 7.04 µM) | > 100
C[C@@H]1CC[C@@]2(OC1)O[C@H]1C[C@H]3[C@@H]4CC=C5C[C@@H](O)C[C@@H](O[C@@H]6OC[C@H](O)[C@H](O[C@@H]7OC[C@@H](O)[C@H](O)[C@H]7O)[C@H]6O[C@@H]6O[C@@H](C)[C@H](O)[C@@H](O)[C@H]6O)[C@]5(C)[C@H]4CC[C@]3(C)[C@H]1[C@@H]2C | 1.9 (≈ 2.26 µM) | 21.2 (≈ 25.2 µM)
C[C@@H]1CC[C@@]2(OC1)O[C@H]1C[C@H]3[C@@H]4CC[C@H]5C[C@@H](O)C[C@@H](O[C@@H]6O[C@H](CO)[C@@H](O)[C@H](O)[C@H]6O)[C@]5(C)[C@H]4CC[C@]3(C)[C@H]1[C@@H]2C | 1.6 (≈ 2.69 µM) | 34.6 (≈ 58.2 µM)
C[C@@H]1CC[C@@]2(OC1)O[C@H]1C[C@H]3[C@@H]4CC=C5C[C@@H](O)C[C@@H](O[C@@H]6OC[C@H](O)[C@H](O)[C@H]6O[C@@H]6O[C@@H](C)[C@H](O)[C@@H](O)[C@H]6O)[C@]5(C)[C@H]4CC[C@]3(C)[C@H]1[C@@H]2C | 2.2 (≈ 3.1 µM) | 19.9 (≈ 28.1 µM)
COc1cc(C(=O)OC[C@H]2O[C@@H](O[C@@H]3C[C@H](O)C[C@@H]4CC[C@H]5[C@@H]6C[C@H](O[C@@H]7O[C@H](CO)[C@@H](O)[C@H](O)[C@H]7O)[C@H]([C@H](C)[C@@H](O)CC=C(C)C)[C@@]6(C)CC[C@@H]5[C@]43C)[C@H](O)[C@@H](O)[C@@H]2O)cc(OC)c1OC | > 10 | > 100
CC(C)CC[C@H](O)[C@@H](C)[C@H]1[C@@H](O[C@@H]2O[C@H](CO)[C@@H](O)[C@H](O)[C@H]2O)C[C@H]2[C@@H]3CC[C@H]4C[C@@H](O)C[C@@H](O[C@@H]5O[C@H](CO)[C@@H](O)[C@H](O)[C@H]5O)[C@]4(C)[C@H]3CC[C@]12C | > 10 | > 100
CC(C)CC[C@H](O)[C@@H](C)[C@H]1[C@@H](O[C@@H]2O[C@@H](C)[C@H](O)[C@@H](O)[C@H]2O)C[C@H]2[C@@H]3CC=C4C[C@@H](O)C[C@@H](O[C@@H]5O[C@@H](C)[C@H](O)[C@@H](O)[C@H]5O)[C@]4(C)[C@H]3CC[C@]12C | > 10 | > 100
C[C@@H]1O[C@@H](O[C@H]2[C@H](O[C@@H]3C[C@H](O)CC4=CC[C@H]5[C@@H]6C[C@@H]7O[C@]8(C[C@H](O)[C@@H](C)CO8)[C@@H](C)[C@@H]7[C@@]6(C)CC[C@@H]5[C@]43C)OC[C@H](O)[C@@H]2O[C@@H]2OC[C@@H](O)[C@H](O)[C@H]2O)[C@H](O)[C@H](O)[C@H]1O | > 10 | > 100
CC(=O)OC[C@H]1O[C@@H](O[C@H]2C[C@H]3[C@@H]4CC[C@H]5C[C@@H](O)C[C@@H](O[C@@H]6O[C@@H](C)[C@H](O)[C@@H](O)[C@H]6O)[C@]5(C)[C@H]4CC[C@]3(C)[C@H]2[C@H](C)[C@@H](O)CCC(C)C)[C@H](O)[C@@H](O)[C@@H]1O | 5.3 (≈ 6.73 µM) | > 100
CC(C)CC[C@H](O)[C@@H](C)[C@H]1[C@@H](O[C@@H]2O[C@H](CO)[C@@H](O)[C@H](O)[C@H]2O)C[C@H]2[C@@H]3CC[C@H]4C[C@@H](O)C[C@@H](O[C@@H]5O[C@@H](C)[C@H](O)[C@@H](O)[C@H]5O)[C@]4(C)[C@H]3CC[C@]12C | > 10 | > 100
CC(=O)OC[C@H]1O[C@@H](O[C@H]2C[C@H]3[C@@H]4CC[C@H]5C[C@@H](O)C[C@@H](O[C@@H]6O[C@@H](C)[C@H](O)[C@@H](O)[C@H]6O)[C@]5(C)[C@H]4CC[C@]3(C)[C@H]2[C@H](C)[C@@H](O)CCC(C)C)[C@H](O)[C@@H](O)[C@@H]1O[C@@H]1OC[C@](O)(CO)[C@H]1O | > 10 | > 100
C[C@@H]1O[C@@H](O[C@H]2[C@H](O[C@@H]3C[C@H](O)CC4=CC[C@H]5[C@@H]6C[C@@H]7O[C@]8(C[C@H](O)[C@@H](C)CO8)[C@@H](C)[C@@H]7[C@@]6(C)CC[C@@H]5[C@]43C)OC[C@H](O)[C@@H]2O)[C@H](O)[C@H](O)[C@H]1O | 5.2 (≈ 7.17 µM) | > 100
COc1cc([C@@H]2c3cc4c(cc3[C@@H](O[C@@H]3O[C@@H]5CO[C@@H](C)O[C@H]5[C@H](O)[C@H]3O)[C@H]3COC(=O)[C@H]23)OCO4)cc(OC)c1O [ETOPOSIDE] | 0.23 (≈ 0.391 µM) | 24.4 (≈ 41.5 µM)
